Experimental data taken from ChEMBL document CHEMBL1144836, “Constituents of the sea cucumber Cucumaria okhotensis. Structures of okhotosides B1-B3 and cytotoxic activities of some glycosides from this species” (J Nat Prod, 2008).

How the values were obtained:
[1] = Decrease in EGF induced AP1 dependent transcription in mouse […] cells at 1.1 ug/ml by luciferase assay; format: functional; design: scale not given: the % may be the effect or the level left
Procedure, shortened: (§1)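 JB6-LucAP-1 reporter cells activated with EGF (10 ng/mL), TPA (20 ng/mL) or UVB (4 kJ/m2), plated at 6 × 10^3/well in 5% FBS/MEM and kept 24 h. Compound added in 0.1% FBS-MEM for 24 h. Cells lysed 1 h at room temperature, then luciferase luminescence read. Two independent experiments, five samples per concentration.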

[2] = Increase in p53 dependent transcription in mouse JB6 Cl41 cells at 1.8 ug/ml by luciferase assay; format: functional
Procedure, shortened: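 JB6-Lucp53 reporter cells, not activated, plated at 6 × 10^3/well in 5% FBS/MEM and kept 24 h. Compound added in 0.1% FBS-MEM for 24 h. Cells lysed 1 h at room temperature, then luciferase luminescence read. Two independent experiments, five samples per concentration.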

[3] = Inhibition EGF induced mouse JB6 P+Cl41 cells colony formation in soft agar; format: functional
Procedure, shortened: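 JB6 P+ Cl41 cells (8 × 10^3/mL) activated with EGF (10 ng/mL), in 0.33% BME agar with 10% FBS over a 0.5% BME agar layer, compound in both layers. Kept 1 week at 37 °C, 5% CO2. Colonies scored by microscopy and INCC50 derived. Two independent experiments in triplicate.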

[4] = Decrease in UVB induced AP1 dependent transcription in mouse JB6 Cl41 cells at 0.7 ug/ml by luciferase assay; format: functional; design: scale not given: the % may be the effect or the level left; procedure, shortened: as §1
[5] = Decrease in TPA induced AP1 dependent transcription in mouse JB6 Cl41 cells at 1.1 ug/ml by luciferase assay; format: functional; design: scale not given: the % may be the effect or the level left; procedure, shortened: as §1
[6] = Decrease in EGF induced NFKappaB dependent transcription in mouse JB6 Cl41 cells at 0.7 ug/ml by luciferase assay; format: functional; design: scale not given: the % may be the effect or the level left
Procedure, shortened: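 JB6-LucNF-κB reporter cells activated with EGF (10 ng/mL), plated at 6 × 10^3/well in 5% FBS/MEM and kept 24 h. Compound added in 0.1% FBS-MEM for 24 h. Cells lysed 1 h at room temperature, then luciferase luminescence read. Two independent experiments, five samples per concentration.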

[7] = tested on: HeLa; assay: Cytotoxicity against human HeLa cells; format: functional, cell-based
Procedure, shortened: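 HeLa cells seeded at 6000 cells/well and cultured 12 h in RPMI with 10% FBS. Medium then replaced with 5% FBS-RPMI containing test concentrations, 22 h incubation. MTS added and reduction read 2 h later by absorbance at 492 nm, with 690 nm as background.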

[8] = tested on: THP-1; assay: Cytotoxicity against human THP1 cells; format: functional, cell-based
[9] = Cytotoxicity against mouse JB6Cl41 cells; format: functional, cell-based; conditions: JB6 Cl41

## CO[C@@H]1[C@@H](O)[C@H](O[C@@H]2[C@@H](O)[C@H](O[C@H]3[C@H](O)[C@@H](O[C@@H]4OC[C@@H](O)[C@H](O)[C@H]4O)[C@H](O[C@H]4[C@H](OC5CC[C@]6(C)[C@H]7CCC89C(=O)O[C@@](C)(CCCC(C)C)C8[C@@H](OC(C)=O)C[C@@]9(C)C7=CC[C@H]6C5(C)C)OC[C@@H](OS(=O)(=O)[O-])[C@@H]4O)O[C@@H]3C)OC[C@H]2O)O[C@H](CO)[C@H]1O.[Na+] (stereo partly specified) [FRONDOSIDE A]
[1]
  Activity: 51%
[2]
  Activity: 39%
[3]
  INCC50: 0.8 µg/mL
[4]
  Activity: 41%
[5]
  Activity: 20%
[6]
  Activity: 37%
[7]
  IC50: 2.1 µg/mL
[8]
  IC50: 4.5 µg/mL
[9]
  IC50: 5.9 µg/mL

## C=C(C)CCC[C@]1(C)OC(=O)C23CC[C@H]4C(=CC[C@H]5C(C)(C)C(O[C@@H]6OC[C@@H](OS(=O)(=O)[O-])[C@H](O)[C@H]6O[C@@H]6O[C@H](CO)[C@@H](O[C@@H]7O[C@H](COS(=O)(=O)[O-])[C@@H](O)[C@H](O[C@@H]8O[C@H](CO)[C@@H](O)[C@H](OC)[C@H]8O)[C@H]7O)[C@H](O)[C@H]6O[C@@H]6OC[C@@H](O)[C@H](O)[C@H]6O)CC[C@]45C)[C@]2(C)C[C@H](OC(C)=O)C31.[Na+].[Na+] (stereo partly specified) [OKHOTOSIDE B2]
[7]
  IC50: 13 µg/mL

## C=C(C)CCC[C@]1(C)OC(=O)C23CC[C@H]4C(=CC[C@H]5C(C)(C)C(O[C@@H]6OC[C@@H](OS(=O)(=O)[O-])[C@H](O)[C@H]6O[C@@H]6O[C@H](CO)[C@@H](O[C@@H]7O[C@H](CO)[C@@H](O)[C@H](O[C@@H]8O[C@H](CO)[C@@H](O)[C@H](OC)[C@H]8O)[C@H]7O)[C@H](O)[C@H]6O[C@@H]6OC[C@@H](O)[C@H](O)[C@H]6O)CC[C@]45C)[C@]2(C)C[C@H](OC(C)=O)C31.[Na+] (stereo partly specified) [OKHOTOSIDE B1]
[7]
  IC50: 34 µg/mL
